# According to ChEMBL document CHEMBL5678805, “Intermittent administration of MEK inhibitor GDC-0973 plus PI3K inhibitor GDC-0941 triggers robust apoptosis and tumor growth inhibition” (Cancer Res, 2012):
# Active and inactive are the calls of the source. The rule behind the calls is not given here.
# Tests used:
# [1] = biological target: Receptor tyrosine-protein kinase erbB-2 (Homo sapiens, UniProt P04626); experiment: Inhibition of ErbB2 (unknown origin)
# [2] = biological target: Platelet-derived growth factor receptor alpha (Homo sapiens, UniProt P16234); experiment: Inhibition of PDGFRalpha (unknown origin)
# Malme-3M = experiment: Antiproliferative activity against human Malme-3M cells assessed reduction in cell viability incubated for 4 days in presence of 4-(2-(1H-indazol-4-yl)-6-((4-(methylsulfonyl)piperazin-1-yl)methyl)thieno[3,2-d]pyrimidin-4-yl)morpholine by celltiter-glo assay; format: functional; conditions: time 4 day
# Outline: (§1)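 4-day CellTiter-Glo viability read-out on melanoma lines, cells exposed to increasing concentrations of each inhibitor alone and in combination.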
# SK-OV-3 = experiment: Antitumor activity against human SK-OV-3 cells harboring FBXW7 R505L and CDKN2A mutant xenografted in mouse assessed as tumor growth inhibition at 5 mg/kg, po; format: functional; conditions: read-out: TGI
# Outline: (§2)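 Human tumor xenografts in mice were dosed orally at the indicated mg/kg. Tumor volume was measured with calipers as (L×W×W)/2. %TGI = 100 × [1 − (AUC treatment/d)/(AUC vehicle/d)], using the area under the fitted tumor-growth curve per day for each dose group relative to vehicle.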
# [3] = biological target: Homeodomain-interacting protein kinase 1 (Homo sapiens, UniProt Q86Z02); experiment: Inhibition of HIPK1 (unknown origin)
# A2058 [4] = experiment: (§3) Antitumor activity against human A2058 cells harboring BRAF V600E/PTEN deletion mutant xenografted in mouse assessed as decrease in cyclin D1 level at 15 mg/kg, po administered every third day for 21 days and measured after 8 hrs post dose in presence of 4-(2-(1H-indazol-4-yl)-6-((4-(methylsulfonyl)piperazin-1-yl)methyl)thieno[3,2-d]pyrimidin-4-yl)morpholine by Western blot analysis; format: functional, organism-based; conditions: time 512.0 hrs
# RPMI-7951 = experiment: Antiproliferative activity against human RPMI-7951 cells assessed reduction in cell viability incubated for 4 days in presence of 4-(2-(1H-indazol-4-yl)-6-((4-(methylsulfonyl)piperazin-1-yl)methyl)thieno[3,2-d]pyrimidin-4-yl)morpholine by celltiter-glo assay; format: functional; conditions: time 4 day; outline: as §1
# [5] = biological target: Dual specificity mitogen-activated protein kinase kinase 7 (Homo sapiens, UniProt O14733); experiment: Inhibition of MKK7beta (unknown origin)
# MOLM-13 = experiment: Antitumor activity against human MOLM-13 cells harboring FLT3 Y599_D600insFDFREYE and c-Cbl E366_Q409del mutant xenografted in mouse assessed as tumor growth inhibition at 5 mg/kg, po; format: functional; conditions: MOLM-13, read-out: TGI; outline: as §2
# A2058 [6] = experiment: as §3, with “as suppression of ERK phosphorylation” for “as decrease in cyclin D1 level”, “after 72” for “after 8”; format: functional, organism-based; conditions: time 576.0 hrs
# A-427 = experiment: Antitumor activity against human A-427 cells harboring […]/LKB1 CDKN2A CTNNB1 T41A SMARCA4 mutant xenografted in mouse assessed as tumor growth inhibition at 5 mg/kg, po; format: functional; conditions: A-427, read-out: TGI
# A-375 = experiment: Antitumor activity against human A-375 cells harboring BRAF V600E/CDKN2A E61 mutant xenografted in mouse assessed as tumor growth inhibition at 2.5 mg/kg, po; format: functional; conditions: A-375, read-out: TGI
# Outline: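 Mice carrying human tumor xenografts dosed orally once daily for 21 consecutive days. Tumor volume measured by calipers as (L×W×W)/2. %TGI = 100×[1 − AUC(treatment/day)/AUC(vehicle/day)], using the area under the fitted growth curve relative to vehicle.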
# [7] = biological target: RAC-beta serine/threonine-protein kinase (Homo sapiens, UniProt P31751); experiment: Inhibition of Akt2 (unknown origin)
# [8] = biological target: Serine/threonine-protein kinase PAK 2 (Homo sapiens, UniProt Q13177); experiment: Inhibition of PAK2 (unknown origin)
# MX1 = experiment: Antitumor activity against human MX1 cells harboring PTEN null mutation xenografted in mouse assessed as tumor growth inhibition at 5 mg/kg, po; format: functional; conditions: read-out: TGI; outline: as §2
# [9] = Antitumor activity against human A375.X1 cells xenografted in mouse assessed as tumor growth inhibition at 20 mg/kg, po administered every third day for 21 days; format: functional; conditions: A375.X1, 504 h, time 21 day, read-out: TGI
# Outline: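 Human tumor xenografts in mice. Drugs given orally, as single agents or combined with the PI3K inhibitor. Schedules were daily (QD) or every third day (Q3D) over 21 days. Tumor volume was measured by caliper as (L×W×W)/2. %TGI = 100×[1 − AUC(treatment/d)/AUC(vehicle/d)] from fitted growth curves, with group means. Tumor lysates were immunoblotted for pS6.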
# [10] = biological target: Serine/threonine-protein kinase pim-1 (Homo sapiens, UniProt P11309); experiment: Inhibition of PIM1 (unknown origin)
# [11] = biological target: Receptor-type tyrosine-protein kinase FLT3 (Homo sapiens, UniProt P36888); experiment: Inhibition of Flt3 (unknown origin)
# NCI-H2122 [12] = experiment: Antitumor activity against human NCI-H2122 cells xenografted in mouse assessed as tumor growth inhibition at 5 mg/kg, po administered once a day for 21 days in presence of 4-(2-(1H-indazol-4-yl)-6-((4-(methylsulfonyl)piperazin-1-yl)methyl)thieno[3,2-d]pyrimidin-4-yl)morpholine; format: functional; conditions: NCI-H2122, 504 h, time 21 day, read-out: TGI
# Outline: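 Mice bearing NCI-H2122 xenografts were given MEK inhibitor, PI3K inhibitor, or both, orally once daily for 21 consecutive days at the doses labeled. Caliper tumor volumes were calculated as (L×W×W)/2. %TGI was derived from the AUC of the fitted growth curve per day relative to vehicle.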
# Misshapen-like kinase 1 = Misshapen-like kinase 1 (Homo sapiens, UniProt Q8N4C8); experiment: Inhibition of MINK (unknown origin)
# A2058 [13] = experiment: Antitumor activity against human A2058 cells xenografted in mouse assessed as effect on S6 phosphorylation at 5 mg/kg, po administered daily for 4 days and measured after 8 hrs; format: functional, organism-based; conditions: time 104.0 hrs
# DLD-1 = experiment: Antitumor activity against human DLD-1 cells harboring KRAS G13D/IDH1 G97D/SMO T640A/APC I1417 mutant xenografted in mouse assessed as tumor growth inhibition at 10 mg/kg, po; format: functional; conditions: read-out: TGI
# Outline: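 Single-agent dose ranging in human tumor xenograft mice at 2.5, 5 or 10 mg/kg oral. Tumor volume was measured by caliper as (L×W×W)/2. %TGI = 100×[1 − AUC(treatment/d)/AUC(vehicle/d)] from the fitted growth curve per dose group, relative to vehicle.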
# A2058 [14] = experiment: Inhibition of PI3K/MEK signaling pathway in human A2058 cells assessed as decrease in ERK phosphorylation by incubated for 24 hrs by Western blot analysis; format: cell-based
# NCI-H2122 [15] = experiment: Antitumor activity against human NCI-H2122 cells harboring KRAS […]/LKB1 P281/TP53Q61L/C176Fl/CDKN2A mutant xenografted in mouse assessed as tumor growth inhibition at 5 mg/kg, po; format: functional; conditions: read-out: TGI
# Outline: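 NCI-H2122 (KRAS G12C) NSCLC xenografts in mice were dosed orally once daily for 21 consecutive days. Tumor volume was measured with calipers as (L×W×W)/2, and body weight was tracked. %TGI was derived from the area under the fitted growth curve per day versus vehicle. Group means with SEM were reported.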
# [16] = biological target: Serine/threonine-protein kinase MARK1 (Homo sapiens, UniProt Q9P0L2); experiment: Inhibition of MARK1 (unknown origin)
# Chain of Serine/threonine-protein kinase MARK1 (Q9P0L2 whole entry): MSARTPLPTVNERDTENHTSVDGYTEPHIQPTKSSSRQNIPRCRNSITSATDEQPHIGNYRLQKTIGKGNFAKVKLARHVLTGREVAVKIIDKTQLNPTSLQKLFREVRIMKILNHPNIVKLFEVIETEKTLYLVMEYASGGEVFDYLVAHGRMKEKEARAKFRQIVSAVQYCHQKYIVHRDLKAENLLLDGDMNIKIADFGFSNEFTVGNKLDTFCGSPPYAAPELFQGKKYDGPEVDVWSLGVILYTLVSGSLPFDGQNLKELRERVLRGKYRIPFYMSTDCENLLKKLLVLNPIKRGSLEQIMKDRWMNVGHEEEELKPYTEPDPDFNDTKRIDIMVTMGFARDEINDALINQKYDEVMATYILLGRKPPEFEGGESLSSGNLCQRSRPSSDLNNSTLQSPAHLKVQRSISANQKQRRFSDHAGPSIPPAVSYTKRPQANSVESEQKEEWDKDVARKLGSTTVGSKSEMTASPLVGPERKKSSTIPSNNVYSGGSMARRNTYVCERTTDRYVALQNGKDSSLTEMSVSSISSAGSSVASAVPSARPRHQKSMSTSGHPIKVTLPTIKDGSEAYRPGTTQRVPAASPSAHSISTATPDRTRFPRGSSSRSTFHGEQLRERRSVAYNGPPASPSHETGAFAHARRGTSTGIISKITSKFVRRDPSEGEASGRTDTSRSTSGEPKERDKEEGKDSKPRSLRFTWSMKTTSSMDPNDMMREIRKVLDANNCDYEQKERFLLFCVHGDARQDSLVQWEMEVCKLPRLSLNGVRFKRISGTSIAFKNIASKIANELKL
# Chain of RAC-beta serine/threonine-protein kinase (P31751 whole entry): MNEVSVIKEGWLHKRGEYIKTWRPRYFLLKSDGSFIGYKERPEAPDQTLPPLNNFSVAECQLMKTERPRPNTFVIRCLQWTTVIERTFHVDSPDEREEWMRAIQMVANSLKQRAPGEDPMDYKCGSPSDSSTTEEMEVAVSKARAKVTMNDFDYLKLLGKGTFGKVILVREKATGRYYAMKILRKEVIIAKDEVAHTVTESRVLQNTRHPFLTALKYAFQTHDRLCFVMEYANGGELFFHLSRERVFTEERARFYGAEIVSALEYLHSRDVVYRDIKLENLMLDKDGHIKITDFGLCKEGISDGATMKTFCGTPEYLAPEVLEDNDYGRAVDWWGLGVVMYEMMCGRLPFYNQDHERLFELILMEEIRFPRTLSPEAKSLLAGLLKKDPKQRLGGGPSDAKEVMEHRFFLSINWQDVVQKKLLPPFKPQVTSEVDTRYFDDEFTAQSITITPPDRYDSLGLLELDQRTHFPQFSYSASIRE
# Chain of Dual specificity mitogen-activated protein kinase kinase 7 (O14733 whole entry): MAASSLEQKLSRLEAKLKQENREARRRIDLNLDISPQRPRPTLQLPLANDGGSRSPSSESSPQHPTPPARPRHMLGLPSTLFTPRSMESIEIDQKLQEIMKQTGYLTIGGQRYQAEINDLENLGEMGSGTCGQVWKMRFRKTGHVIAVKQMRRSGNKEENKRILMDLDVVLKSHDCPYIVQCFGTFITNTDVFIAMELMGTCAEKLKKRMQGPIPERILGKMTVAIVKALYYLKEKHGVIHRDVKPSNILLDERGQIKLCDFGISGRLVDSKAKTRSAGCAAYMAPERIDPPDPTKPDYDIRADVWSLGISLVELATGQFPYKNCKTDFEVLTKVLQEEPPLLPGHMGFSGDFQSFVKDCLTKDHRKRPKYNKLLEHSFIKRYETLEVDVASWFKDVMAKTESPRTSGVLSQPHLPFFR
# Chain of Platelet-derived growth factor receptor alpha (P16234 whole entry): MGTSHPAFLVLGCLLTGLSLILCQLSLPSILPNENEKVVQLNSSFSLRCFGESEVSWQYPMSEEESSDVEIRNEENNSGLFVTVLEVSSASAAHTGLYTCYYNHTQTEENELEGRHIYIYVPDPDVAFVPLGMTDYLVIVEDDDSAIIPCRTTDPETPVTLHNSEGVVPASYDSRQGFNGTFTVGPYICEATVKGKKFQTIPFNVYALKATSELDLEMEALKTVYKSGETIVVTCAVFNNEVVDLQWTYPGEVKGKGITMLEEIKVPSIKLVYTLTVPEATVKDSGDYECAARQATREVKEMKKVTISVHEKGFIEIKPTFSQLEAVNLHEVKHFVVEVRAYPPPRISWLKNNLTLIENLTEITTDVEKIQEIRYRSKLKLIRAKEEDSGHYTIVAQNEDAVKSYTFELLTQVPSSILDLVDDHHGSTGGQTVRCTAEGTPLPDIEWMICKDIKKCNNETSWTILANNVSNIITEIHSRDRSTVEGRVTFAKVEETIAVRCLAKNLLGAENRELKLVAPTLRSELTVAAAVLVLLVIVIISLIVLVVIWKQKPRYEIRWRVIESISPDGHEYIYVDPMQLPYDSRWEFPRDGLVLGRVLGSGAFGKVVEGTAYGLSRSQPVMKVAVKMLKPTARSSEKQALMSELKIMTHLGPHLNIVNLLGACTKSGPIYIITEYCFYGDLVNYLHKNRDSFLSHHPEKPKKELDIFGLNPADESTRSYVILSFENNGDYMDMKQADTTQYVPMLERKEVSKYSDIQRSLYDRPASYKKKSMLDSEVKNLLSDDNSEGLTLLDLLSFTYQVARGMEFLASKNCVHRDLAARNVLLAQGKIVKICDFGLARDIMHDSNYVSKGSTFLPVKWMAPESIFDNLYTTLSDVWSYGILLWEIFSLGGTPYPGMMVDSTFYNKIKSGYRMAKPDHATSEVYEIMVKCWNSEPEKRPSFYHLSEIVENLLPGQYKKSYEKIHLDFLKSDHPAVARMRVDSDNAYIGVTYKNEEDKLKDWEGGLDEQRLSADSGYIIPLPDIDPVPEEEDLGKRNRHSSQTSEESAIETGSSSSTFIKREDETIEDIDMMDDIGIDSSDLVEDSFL
# Chain of Serine/threonine-protein kinase pim-1 (P11309 whole entry): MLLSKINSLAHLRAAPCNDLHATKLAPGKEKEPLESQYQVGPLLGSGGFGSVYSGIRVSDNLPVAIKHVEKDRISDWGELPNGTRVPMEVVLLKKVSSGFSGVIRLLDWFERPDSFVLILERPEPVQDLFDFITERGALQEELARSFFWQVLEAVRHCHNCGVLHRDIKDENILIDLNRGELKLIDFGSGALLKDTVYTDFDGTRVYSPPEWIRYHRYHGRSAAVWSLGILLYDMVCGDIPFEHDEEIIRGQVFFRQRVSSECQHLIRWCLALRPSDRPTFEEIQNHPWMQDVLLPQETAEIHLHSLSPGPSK
# Chain of Homeodomain-interacting protein kinase 1 (Q86Z02 whole entry): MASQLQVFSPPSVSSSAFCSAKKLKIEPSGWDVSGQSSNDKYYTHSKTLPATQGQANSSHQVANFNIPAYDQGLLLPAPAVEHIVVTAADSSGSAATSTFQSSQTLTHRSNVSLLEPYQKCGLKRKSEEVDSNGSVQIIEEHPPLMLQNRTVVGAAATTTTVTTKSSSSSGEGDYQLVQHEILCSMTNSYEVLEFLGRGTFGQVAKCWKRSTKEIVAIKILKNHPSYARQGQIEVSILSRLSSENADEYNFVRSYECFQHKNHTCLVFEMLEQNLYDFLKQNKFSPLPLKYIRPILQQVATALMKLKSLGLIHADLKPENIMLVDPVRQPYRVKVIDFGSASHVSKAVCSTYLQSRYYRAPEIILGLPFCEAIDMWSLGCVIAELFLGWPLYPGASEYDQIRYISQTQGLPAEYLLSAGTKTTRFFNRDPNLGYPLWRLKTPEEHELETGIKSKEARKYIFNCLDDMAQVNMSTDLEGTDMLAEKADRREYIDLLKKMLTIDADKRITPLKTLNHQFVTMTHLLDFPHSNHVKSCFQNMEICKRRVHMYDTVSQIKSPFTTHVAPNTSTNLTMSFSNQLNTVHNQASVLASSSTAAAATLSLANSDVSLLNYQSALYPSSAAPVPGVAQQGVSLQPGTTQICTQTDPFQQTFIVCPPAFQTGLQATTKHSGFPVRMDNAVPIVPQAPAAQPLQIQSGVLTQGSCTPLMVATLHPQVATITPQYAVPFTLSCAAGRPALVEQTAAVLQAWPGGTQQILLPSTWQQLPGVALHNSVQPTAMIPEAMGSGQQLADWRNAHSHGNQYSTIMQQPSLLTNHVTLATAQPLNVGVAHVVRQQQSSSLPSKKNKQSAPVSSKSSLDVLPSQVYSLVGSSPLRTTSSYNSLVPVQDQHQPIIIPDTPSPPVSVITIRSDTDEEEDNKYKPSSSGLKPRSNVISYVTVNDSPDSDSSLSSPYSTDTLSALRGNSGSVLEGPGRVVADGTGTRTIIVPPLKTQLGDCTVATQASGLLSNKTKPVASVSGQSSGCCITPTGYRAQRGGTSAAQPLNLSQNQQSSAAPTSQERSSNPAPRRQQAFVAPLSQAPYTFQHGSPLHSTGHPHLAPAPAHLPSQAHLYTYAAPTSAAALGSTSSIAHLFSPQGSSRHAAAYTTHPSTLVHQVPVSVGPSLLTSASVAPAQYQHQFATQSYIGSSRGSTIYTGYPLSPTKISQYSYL
# Chain of Serine/threonine-protein kinase PAK 2 (Q13177 whole entry): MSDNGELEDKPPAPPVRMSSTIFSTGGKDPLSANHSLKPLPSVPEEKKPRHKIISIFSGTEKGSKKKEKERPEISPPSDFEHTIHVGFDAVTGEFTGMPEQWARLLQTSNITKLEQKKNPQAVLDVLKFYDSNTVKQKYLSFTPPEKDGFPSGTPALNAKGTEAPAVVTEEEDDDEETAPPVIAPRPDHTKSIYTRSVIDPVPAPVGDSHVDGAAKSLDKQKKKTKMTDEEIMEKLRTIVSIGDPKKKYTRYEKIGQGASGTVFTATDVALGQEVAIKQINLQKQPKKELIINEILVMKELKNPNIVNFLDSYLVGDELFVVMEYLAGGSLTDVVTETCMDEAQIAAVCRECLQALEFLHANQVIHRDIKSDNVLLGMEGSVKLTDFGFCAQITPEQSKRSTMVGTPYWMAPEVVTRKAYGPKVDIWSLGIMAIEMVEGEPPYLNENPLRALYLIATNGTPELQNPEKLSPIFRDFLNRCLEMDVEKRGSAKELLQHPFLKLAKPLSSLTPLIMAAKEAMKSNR
smiles,measurement,setting,value
O=C(c1ccc(F)c(F)c1Nc1ccc(I)cc1F)N1CC(O)([C@@H]2CCCCN2)C1 [COBIMETINIB],IC50,[1],> 10 µM
same,IC50,[2],> 10 µM
same,Activity,Malme-3M,60%
same,inhibition in vivo at 5 mg/kg,SK-OV-3,69%
same,IC50,[3],> 10 µM
same,Activity,A2058 [4],Active
same,Activity,RPMI-7951,60%
same,IC50,[5],> 10 µM
same,inhibition in vivo at 5 mg/kg,MOLM-13,-6%
same,Activity,A2058 [6],Active
same,inhibition in vivo at 5 mg/kg,A-427,-137%
same,inhibition in vivo at 2.5 mg/kg,A-375,98%
same,IC50,[7],> 10 µM
same,IC50,[8],> 10 µM
same,inhibition in vivo at 5 mg/kg,MX1,26%
same,inhibition in vivo at 20 mg/kg,[9],94%
same,IC50,[10],> 10 µM
same,IC50,[11],> 10 µM
same,inhibition in vivo at 5 mg/kg,NCI-H2122 [12],75%
same,IC50,Misshapen-like kinase 1,> 10 µM
same,Activity,A2058 [13],Active
same,inhibition in vivo at 10 mg/kg,DLD-1,49.5%
same,inhibition,A2058 [14],Active
same,inhibition in vivo at 5 mg/kg,NCI-H2122 [15],49%
same,IC50,[16],> 10 µM
